RGS4 act = potentiators or activators of RGS4; HEK293 M3R/inducible RGS4, carbachol calcium flux Fluo4; stronger effect = lower value; B-score at 10 µM; 310,000 compounds, 0.92% hits;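 active = B-score of the integrated calcium signal more than 4 SD below the library mean, with starting fluorescence not abnormally high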;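 note: negative B-score means reduced calcium response which marks RGS4 activation or potentiation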
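test system = HEK293 cells with stable M3R and inducible RGS4 | schedule = recording 10 s baseline at 1 Hz, 100 s post-agonist | technique = Fluo4-AM (2 µM) calcium-flux fluorescence, kinetic read | measure = Agonist-evoked peak-minus-minimum fluorescence over baseline, integrated ratio, B score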
PHOSPHO1 inh = blocks human PHOSPHO1 phosphatase activity. inhibition, % at 13.3 µM. recombinant PHOSPHO1, absorbance phosphatase assay. Q8TCT1. 290,000 compounds, 1.1% hits; in the data active = inhibition above about 60%
Target sequence (Q8TCT1 whole entry, looked up): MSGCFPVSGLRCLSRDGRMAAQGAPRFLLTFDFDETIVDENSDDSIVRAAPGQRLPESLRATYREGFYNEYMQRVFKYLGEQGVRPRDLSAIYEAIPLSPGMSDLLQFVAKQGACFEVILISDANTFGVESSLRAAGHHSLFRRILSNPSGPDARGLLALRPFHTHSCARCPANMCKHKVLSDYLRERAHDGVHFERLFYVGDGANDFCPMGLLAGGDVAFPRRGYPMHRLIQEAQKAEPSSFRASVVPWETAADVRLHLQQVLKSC
MrgX1 agonist = agonists of human MrgX1 receptor | Q96LB2 | MrgX1-HEK293 cells, Fluo-4 calcium fluorescence, agonist mode; stronger effect = higher value | B-score at 10 µM | 310,000 compounds, 0.44% hits | AID 588627;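 active = calcium response B-score plate-corrected fluorescence ratio at least 3 library SD, with starting fluorescence B-score inside 5 SD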
Target sequence (Q96LB2 whole entry, looked up): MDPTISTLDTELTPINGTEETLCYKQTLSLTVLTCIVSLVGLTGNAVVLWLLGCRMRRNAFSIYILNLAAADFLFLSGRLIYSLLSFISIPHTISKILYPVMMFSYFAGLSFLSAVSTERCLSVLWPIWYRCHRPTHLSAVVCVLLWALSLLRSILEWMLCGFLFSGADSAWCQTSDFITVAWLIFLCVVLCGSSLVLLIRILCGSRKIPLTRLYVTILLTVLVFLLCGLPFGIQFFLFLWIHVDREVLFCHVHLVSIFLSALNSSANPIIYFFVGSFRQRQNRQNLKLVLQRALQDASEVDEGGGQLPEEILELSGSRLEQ
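Test system: Stable human MrgX1 HEK293 cell line | Schedule: Overnight plating before 1 h dye loading | Read-out basis: Baseline-normalised fluorescence change ratio, B-scored | Detection: Kinetic calcium dye fluorescence, Fluo-4 NW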
MrgX1 PAM = allosterically activates human MrgX1 receptor signaling; MrgX1-HEK293, Fluo-4 calcium flux, FDSS; stronger effect = higher value; Q96LB2; B-score at 10 µM; 310,000 compounds, 0.63% hits;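 active = plate-corrected calcium response at least 3 library SD above typical, normal starting fluorescence, not activating the receptor alone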;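 note: compound read alongside a low EC10 to EC30 dose of BAM8-22 agonist; peak minus trough fluorescence over baseline measured at the second addition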
RGS4 inh = inhibitors of human RGS4 | P49798 | HEK293 M3R/RGS4 inducible, Fluo-4 calcium flux; stronger effect = higher value; triggered by carbachol at its EC20 | B-score at 10 µM | 310,000 compounds, 0.45% hits | AID 463165;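 active = B-score, a plate-corrected calcium signal, over three deviations above library mean, with baseline fluorescence within five deviations of library mean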;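 note: RGS4 expression induced by doxycycline in cells with stable M3 receptor; B-score is computed from the integrated fluorescence ratio over baseline after carbachol; higher B-score means a larger calcium signal and so more RGS4 inhibition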
MrgX1 antag = human MrgX1 receptor antagonism, primary screen; MRGX1-HEK293 calcium flux, Fluo-4, BAM8-22 antagonism; stronger effect = lower value; Q96LB2; B-score at 10 µM; 310,000 compounds, 1.3% hits; AID 588676;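 active = calcium-response B-score plate-corrected more than 3 library SD below zero, starting fluorescence within 5 deviations, no agonist response on first addition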;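 note: peak minus trough fluorescence over baseline after final BAM8-22 challenge near maximal dose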
MrgX1 ag reconf = reconfirmed activator of human MrgX1 receptor signaling; AID 602412; 600 compounds, 78% hits; MrgX1-HEK293, Fluo-4 calcium fluorescence, FDSS; shares compounds with MrgX1 agonist; activation, % at 10 µM;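 active = calcium signal rise, corrected for plate position, at least 3 library SD high, with starting brightness within 5 such deviations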
HEK293 Ca flux = counter-screen for MrgX1 antagonists: effect in parental HEK293 cells; shares compounds with MrgX1 antag; Fluo-4 calcium fluorescence, FDSS; fluorescence ratio F(max-min)/F0 at 10 µM; 4,000 compounds, 2% hits; AID 624111;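 active = duplicate-averaged calcium fluorescence ratio at least three times the standard deviation of buffer wells, a nonspecific response in parental cells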
HEK293 Ca counter = MrgX1 allosteric activator counter-screen hit in parental HEK293 cells | fluorescence ratio F(max-min)/F0 at 10 µM | parental HEK293 calcium flux, Fluo-4 fluorescence ratio; stronger effect = higher value | 4,000 compounds, 0.4% hits | shares compounds with MrgX1 antag | AID 624114;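 active = calcium fluorescence ratio, averaged over duplicates, at least 3 SD of the buffer-well ratio, meaning a nonspecific response in receptor-free cells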;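 note: untransfected parental HEK293 lacking MrgX1 used as counterscreen for MrgX1 allosteric activators; fluorescence change taken during the second addition on a kinetic imager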
HEK293 Ca cntr2 = MrgX1 activator counter-screen hit in parental HEK293 cells; shares compounds with MrgX1 antag; 4,000 compounds, 8.7% hits; Fluo-4 calcium fluorescence (FDSS); stronger effect = higher value; AID 624115; fluorescence ratio F(max-min)/F0 at 10 µM;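 active = calcium fluorescence ratio at least three times the spread of buffer wells, meaning a non-specific response in parental cells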
Active calls of the source: *; i = inactive; x = no result shown. A selection: hits, their analogues and other compounds. The true share with any hit is near 4.5%.

SMILES	RGS4 act	PHOSPHO1 inh	MrgX1 agonist	MrgX1 PAM	RGS4 inh	MrgX1 antag	MrgX1 ag reconf	HEK293 Ca flux	HEK293 Ca counter	HEK293 Ca cntr2
CC1(C)CC(=O)C2=C(C1)OC(N)=C(C#N)C2c1ccoc1 (stereo not drawn)	i	7	i	i	i	i	x	x	x	x
CCCc1cc(C(=O)NNC(=S)NCC2CCCO2)cs1 (stereo not drawn)	i	39	i	i	i	i	x	x	x	x
COc1ccnc(CSC(N)=Nc2ccc(F)cc2)c1	i	13	75*	i	i	i	383%*	i	i	75*
CCCCC(=O)NC(=S)Nc1cccc(C(=O)O)c1	i	52	32*	i	i	i	i	i	i	i
C=CCn1c2ccccc2c(=O)c2cc(C#Cc3ccsc3)ccc21	i	-13	i	i	i	i	x	x	x	x
COc1ccc(C(=O)c2c3ccc(C(F)(F)F)cc3[n+]([O-])n2CCCN)cc1	i	x	i	i	i	i	x	x	x	x
N#CCOc1coc(CN2CCN(c3ccccc3)CC2)cc1=O	i	17	i	i	i	i	x	x	x	x
CCN(c1ccc(OC)cc1)S(=O)(=O)c1ccc2c(c1)CC(C)N2C(=O)C1CC1 (stereo not drawn)	i	36	i	i	i	i	x	x	x	x
OCCn1nc(-c2ccccc2)cc1-c1ccccc1	i	19	32*	i	i	i	i	i	i	i
Oc1ccccc1-c1nnc2n1CCCCC2	i	x	27*	i	i	i	i	i	i	i
CC1(C)CSC(=NCc2ccccc2)N1C(=O)c1cccc([N+](=O)[O-])c1	i	-6	84*	i	i	i	505%*	i	i	103*
CCCCCn1c(=N)c(S(=O)(=O)c2ccc(Cl)cc2)cc2c(=O)n3cccc(C)c3nc21	i	31	27*	i	i	i	94%*	i	i	i
CCn1c(Cc2cccs2)nnc1SCC(=O)NC1CC1	i	43	i	i	i	i	x	x	x	x
Cc1nn(-c2ccccc2)c2c1C(c1ccc(F)cc1F)C(C#N)=C(N)O2 (stereo not drawn)	i	7	27*	i	i	i	183%*	i	i	i
CN(c1ccccc1)c1nc(N2CCCC2)nc(-n2ccnc2)n1	i	9	48*	i	i	i	171%*	i	i	51*
O=C(CSc1nc(=O)n2ccccc2n1)NCc1ccccc1	i	x	i	i	i	i	x	x	x	x
COc1ccc(CNC(=S)Nc2ccccc2)cc1Cl	i	14	i	i	i	i	x	x	x	x
O=C(c1ccc(Cl)c(S(=O)(=O)N2CCCCC2)c1)N1CCN(c2ccccc2)CC1	i	27	i	i	i	i	x	x	x	x
Cc1cc(OC(=O)c2ccccc2)n(CCC#N)n1	i	3	38*	i	i	i	195%*	i	i	i
COC(=O)c1ccc(Cl)cc1N(Cc1c(F)cccc1Cl)S(C)(=O)=O	i	25	71*	i	i	i	290%*	i	i	61*
COCCN(C(=O)COC(=O)c1ccc(Cl)s1)c1c(N)n(Cc2ccccc2)c(=O)[nH]c1=O	i	x	i	i	i	i	x	x	x	x
Nc1ncnc2c1ncn2[C@H]1C[C@H](O)[C@@H](COP(=O)(O)O)O1	i	1	i	i	i	i	x	x	x	x
CCn1c(-c2ccc(N(C)C)cc2)nc2ccccc21	i	26	31*	i	i	i	87%*	i	i	i
CCN(CC)CCN1C(=O)c2oc3ccccc3c(=O)c2C1c1cccc(Br)c1 (stereo not drawn)	i	-4	i	i	i	i	x	x	x	x
Cc1ccc(CC(=O)Nc2ccccc2N2CCOCC2)cc1C	x	14	35*	i	x	i	94%*	i	i	i
SMILES	RGS4 act	PHOSPHO1 inh	MrgX1 agonist	MrgX1 PAM	RGS4 inh	MrgX1 antag	MrgX1 ag reconf	HEK293 Ca flux	HEK293 Ca counter	HEK293 Ca cntr2
Cc1ccc(-c2n[nH]c(=O)c3ccccc23)cc1S(=O)(=O)Nc1ccccc1	i	6	30*	i	i	i	206%*	i	i	45*
CC(C)c1[nH]nc2c1C(c1ccco1)C(C#N)=C(N)O2 (stereo not drawn)	i	37	27*	i	i	i	i	i	i	i
NC(=Nc1ccc(Br)cc1)c1ccccc1	i	36	78*	i	i	i	289%*	i	i	48*
COc1ccc(OC)c(NC(=O)Nc2c(O)ccc3ccccc23)c1	i	x	29*	i	i	i	i	i	i	i
Cc1ccc(C2/C(=C(/O)c3cnn(-c4ccccc4)c3C)C(=O)C(=O)N2CCCN2CCOCC2)o1 (stereo not drawn)	i	45	i	i	i	i	x	x	x	x
CCCCN(C(=O)c1cccc2c(=O)c(C)c(-c3ccccc3)oc12)c1ccccc1	i	-5	x	x	i	x	x	x	x	x
CSc1ncccc1C(=O)NCCc1ccc(S(N)(=O)=O)cc1	i	35	33*	i	i	i	i	i	i	i
CC(=Nc1ccccc1)c1sc2ccccc2c1O	i	19	61*	i	i	i	376%*	i	i	100*
Cn1c(=O)c(=O)n(C)c2cc(S(=O)(=O)N3CCCC3C(=O)Nc3ccc(F)cc3)ccc21 (stereo not drawn)	i	33	i	i	i	i	x	x	x	x
Cn1c(=O)c2[nH]c(C3CCCC3)nc2n(C)c1=O	i	x	36*	i	i	i	i	i	i	i
CN(C)CCN(C(=O)c1ccc(C(=O)c2ccccc2)cc1)c1nc2cc3c(cc2s1)OCO3	i	22	i	i	i	i	x	x	x	x
Cc1cc(C)c2c(=O)n(CC(=O)NC3CCCC3)sc2n1	i	-74	29*	i	i	i	183%*	i	i	i
O=C(COc1ccccc1)NNC(=S)NC(=O)c1ccccc1	i	25	i	i	i	i	x	x	x	x

Screening data deposited in PubChem BioAssay by several laboratories.
